Data as given in ChEMBL document CHEMBL1152718, “Novel potent inhibitors of hepatitis C virus (HCV) NS3 protease with cyclic sulfonyl P3 cappings” (Bioorg Med Chem Lett, 2009).
Calls of active or inactive are those of the source. The calls are words filed in the database; no cut-off is given here.

Key:
[1] = Inhibition of HCV isolate BK NS4A-tethered single chain NS3 serine protease; design: species or system Hepatitis C virus (isolate BK)
Procedure, shortened: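 Continuous (kinetic) assay using the NS4A-tethered single-chain NS3 serine protease. The result is reported as K_i*, an equilibrium constant covering the reversible covalent ketone–serine adduct plus other inhibitor–enzyme contacts.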

[2] = Selectivity for HCV isolate BK NS4A-tethered single chain NS3 serine protease over human neutrophil elastase
[3] = test system: Hepatitis C virus; assay: Antiviral activity against HCV in human Huh7 cells by replicon-based ELISA; type: functional, Hepacivirus hominis; settings: Huh-7
Procedure, shortened: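 Replicon assay run only on compounds with good enzyme potency. The value is EC90, the concentration that inhibits 90% of replicon replication.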

[4] = test system: Rattus norvegicus; assay: (§1) AUC in rat at 3 mg/kg, po; type: ADME, organism-based, Plasma; design: dose 3 mg/kg, route oral; settings: in vivo
[5] = as §1; type: ADME, organism-based, Plasma; design: dose 3 mg/kg, route oral; settings: plasma
[6] = Bioavailability in monkey; type: ADME, organism-based, Macaca mulatta; settings: rhesus monkey, in vivo
[7] = Bioavailability in dog; type: ADME, organism-based, Canis lupus familiaris; settings: in vivo

SMILES	Ki [1] [nM]	Selectivity ratio [2]	EC90 [3] [nM]	Activity [4]	AUC [5] [µM·h]	bioavailability [6] [%]	bioavailability [7] [%]	EC90 ([3]; Hepacivirus hominis)	Activity ([3]; Hepacivirus hominis)
C=CCNC(=O)C(=O)C(CCC)NC(=O)[C@@H]1[C@@H]2[C@H](CN1C(=O)[C@@H](NC(=O)N[C@H](CN1Cc3sccc3S1(=O)=O)C(C)(C)C)C1CCCCC1)C2(C)C (some centres not stated)	14	10	100	–	–	–	–	–	–
C=CCNC(=O)C(=O)C(CCC)NC(=O)[C@@H]1[C@@H]2[C@H](CN1C(=O)[C@@H](NC(=O)N[C@H](CN1C(=O)c3ccccc3S1(=O)=O)C(C)(C)C)C(C)(C)C)C2(C)C (some centres not stated)	15	310	230	–	–	–	–	–	–
C=CCNC(=O)C(=O)C(CCC)NC(=O)[C@@H]1[C@@H]2[C@H](CN1C(=O)[C@@H](NC(=O)N[C@H](CN1Cc3ccccc3S1(=O)=O)C(C)(C)C)C1CCCCC1)C2(C)C (some centres not stated)	7	19	150	–	–	–	–	–	–
C#CCCC(NC(=O)[C@@H]1[C@@H]2[C@H](CN1C(=O)[C@@H](NC(=O)N[C@H](CN1Cc3ccccc3S1(=O)=O)C(C)(C)C)C(C)(C)C)C2(C)C)C(=O)C(=O)NCC=C (some centres not stated)	0.9	380	250	Not Active	–	–	–	–	–
C=CCNC(=O)C(=O)C(CCCC)NC(=O)[C@@H]1[C@@H]2[C@H](CN1C(=O)[C@@H](NC(=O)N[C@H](CN1Cc3ccccc3S1(=O)=O)C(C)(C)C)C(C)(C)C)C2(C)C (some centres not stated)	5	6100	80	–	1.43	–	–	–	–
C=CCNC(=O)C(=O)C(CCC)NC(=O)[C@@H]1[C@@H]2[C@H](CN1C(=O)[C@@H](NC(=O)N[C@H](CN1CCCCS1(=O)=O)C(C)(C)C)C(C)(C)C)C2(C)C (some centres not stated)	6	650	200	–	0.67	–	–	–	–
C=CCNC(=O)C(=O)C(CCC)NC(=O)[C@@H]1[C@@H]2[C@H](CN1C(=O)[C@@H](NC(=O)N[C@H](CN1CCCN(C)S1(=O)=O)C(C)(C)C)C(C)(C)C)C2(C)C (some centres not stated)	14	490	150	–	0.2	–	–	–	–
CC(C)(C)NC(=O)N[C@H](C(=O)N1C[C@H]2[C@@H]([C@H]1C(=O)NC(CC1CCC1)C(=O)C(N)=O)C2(C)C)C(C)(C)C (some centres not stated) [BOCEPREVIR]	14	–	350	–	–	4	34	–	–
C=CCNC(=O)C(=O)C(CC1CC1)NC(=O)[C@@H]1[C@@H]2[C@H](CN1C(=O)[C@@H](NC(=O)N[C@H](CN1Cc3ccccc3S1(=O)=O)C(C)(C)C)C(C)(C)C)C2(C)C (some centres not stated)	7	1600	150	–	0.705	–	–	–	–
C=CCNC(=O)C(=O)C(CCC)NC(=O)[C@@H]1[C@@H]2[C@H](CN1C(=O)[C@@H](NC(=O)N[C@H](CN1Cc3ccccc3S1(=O)=O)C(C)(C)C)C(C)(C)C)C2(C)C (some centres not stated)	3	650	–	–	0.373	–	–	–	–
C=CCNC(=O)C(=O)C(CCC)NC(=O)[C@@H]1[C@@H]2[C@H](CN1C(=O)[C@@H](NC(=O)N[C@H](CN1Cc3sccc3S1(=O)=O)C(C)(C)C)C1(C)CCCCC1)C2(C)C (some centres not stated)	3	68	100	–	–	–	–	–	–
C=CCNC(=O)C(=O)C(CCC)NC(=O)[C@@H]1[C@@H]2[C@H](CN1C(=O)[C@@H](NC(=O)N[C@H](CN1Cc3sccc3S1(=O)=O)C(C)(C)C)C(C)(C)C)C2(C)C (some centres not stated)	10	150	150	–	0.43	–	–	–	–
C=CCNC(=O)C(=O)C(CCC)NC(=O)[C@@H]1[C@@H]2[C@H](CN1C(=O)[C@@H](NC(=O)N[C@H](CN1Cc3ccccc3S1(=O)=O)C1CCCCC1)C(C)(C)C)C2(C)C (some centres not stated)	18	55	–	–	–	–	–	inactive	–
C=CCNC(=O)C(=O)C(CCC)NC(=O)[C@@H]1[C@@H]2[C@H](CN1C(=O)[C@@H](NC(=O)N[C@H](CN1CCCS1(=O)=O)C(C)(C)C)C(C)(C)C)C2(C)C (some centres not stated)	11	230	200	–	0.09	–	–	–	–
C=CCNC(=O)C(=O)C(CCC)NC(=O)[C@@H]1[C@@H]2[C@H](CN1C(=O)[C@@H](NC(=O)NC1(CN3Cc4sccc4S3(=O)=O)CCCCC1)C(C)(C)C)C2(C)C (some centres not stated)	41	130	400	–	–	–	–	–	–
C=CCNC(=O)C(=O)C(CCC)NC(=O)[C@@H]1[C@@H]2[C@H](CN1C(=O)[C@@H](NC(=O)N[C@H](CN1CCCCS1(=O)=O)C1CCCCC1)C(C)(C)C)C2(C)C (some centres not stated)	30	50	250	–	0.18	–	–	–	–
C=CCNC(=O)C(=O)C(CCC)NC(=O)[C@@H]1[C@@H]2[C@H](CN1C(=O)[C@@H](NC(=O)N[C@H](CN1CCCNS1(=O)=O)C(C)(C)C)C(C)(C)C)C2(C)C (some centres not stated)	59	80	350	–	–	–	–	–	–
C=CCNC(=O)C(=O)C(CC1CCC1)NC(=O)[C@@H]1[C@@H]2[C@H](CN1C(=O)[C@@H](NC(=O)N[C@H](CN1Cc3ccccc3S1(=O)=O)C(C)(C)C)C(C)(C)C)C2(C)C (some centres not stated)	30	1500	–	Not Active	–	–	–	–	inactive
C=CCNC(=O)C(=O)C(CCC)NC(=O)[C@@H]1[C@@H]2[C@H](CN1C(=O)[C@@H](NC(=O)N[C@H](CN1Cc3ccccc3S1(=O)=O)C(C)(C)C)C1(C)CCCCC1)C2(C)C (some centres not stated)	5	50	150	–	–	–	–	–	–
